Calls of active or inactive are those of the source. No cut-off for these calls is given here.
How the values were obtained:
[1] = Induction of BMP2 expression in mouse calcarial MC3T3-E1 cells stably transfected with mouse BMP2 promotor-luciferase assessed as upregulation rate at 4 uM; format: functional, cell-based
How it was run: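 Reporter assay in murine calvarial MC3T3-E1 cells stably carrying the mouse BMP-2 promoter fused to firefly luciferase (pGL4BMP-2). Cells grown in DMEM with 10% heat-inactivated FBS at 37 °C and 5% CO2. Test compounds at 4.0 μM; lovastatin at 0.4 μM as positive control; 0.1% DMSO as negative control. Up-regulation rate = (RLU of test − RLU of negative control)/RLU of negative control × 100.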

Mus musculus [2] = experiment: Induction of bone mineral density in SAMP6 mouse assessed as whole body BMD at 10 mg/kg/day, po measured after 1 month; format: functional, organism-based; details: 30 mg/kg, in the assay text read “30 mg/kg/day” for “10 mg/kg/day”
How it was run: (§1)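 SAMP6 mice, 5 months old, n = 5 per group, given compound in 0.5% methylcellulose by gavage daily. Dual-energy X-ray absorptiometry under pentobarbital anaesthesia (50 mg/kg ip), animals prone, at 0, 4, 8 and 12 weeks of treatment. Regions of interest were whole body, spine and left hind leg.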

Mus musculus [3] = experiment: Induction of bone mineral density in SAMP6 mouse assessed as whole body BMD at 30 mg/kg/day, po measured after 2 months; format: functional, organism-based; how it was run: as §1
Mus musculus [4] = experiment: Toxicity in SAMP6 mouse assessed as increase in body weight at 30 mg/kg/day, po after 3 months; format: organism-based; parameters: route oral; details: in vivo
How it was run: (§2)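 SAMP6 mice, n = 5 per group, dosed orally at 30 mg/kg/day in 0.5% methylcellulose for 3 months. Heart, liver, spleen, lung and kidney harvested, weighed and examined histologically. Organ/body weight indexes, body weight, and 24 h water and food intake (g/g body weight) compared with vehicle controls.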

Mus musculus [5] = experiment: Induction of BMP2 expression in SAMP6 mouse osteoblast at 30 mg/kg/day, po after 3 months by immunohistochemical analysis; format: functional, organism-based
How it was run: (§3)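 SAMP6 mice, 5 months old, male and female, n = 5 per group (3 male, 2 female). Dosed by gavage with compound suspended in 0.5% methylcellulose daily for 3 months; the vehicle group received methylcellulose only. Proximal third of the left femur fixed in 4% neutral paraformaldehyde for 24 h, decalcified in 10% EDTA at 4 °C for 4 weeks, then frozen-sectioned at 5 μm. Stained with rabbit polyclonal anti-BMP-2 and an alkaline phosphatase secondary. BMP-2-positive area was taken as a percentage of bone tissue area, averaged over five fields below the epiphyseal plate.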

Mus musculus [6] = experiment: Toxicity in SAMP6 mouse assessed as change in 24 hrs food consumption at 30 mg/kg/day, po after 3 months; format: organism-based; parameters: route oral; details: in vivo; how it was run: as §2
Mus musculus [7] = experiment: Induction of bone formation in SAMP6 mouse right femora assessed as trabecular bone volume percentage at 30 mg/kg/day, po measured after 3 months by bone histomorphometry; format: functional, Trabecula
How it was run: (§4)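 SAMP6 mice, 5 months old, n = 5 per group (3 male, 2 female), randomized by initial BMD. Given compound in 0.5% methylcellulose by gavage daily for 3 months. Proximal third of the right femur fixed in 4% paraformaldehyde, cut as undecalcified sections, and scored by image analysis for histomorphometry.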

Mus musculus [8] = experiment: Induction of bone mineral density in SAMP6 mouse assessed as whole body BMD at 30 mg/kg/day, po measured after 3 months; format: functional; how it was run: as §1
Mus musculus [9] = experiment: Toxicity in SAMP6 mouse assessed as pathological changes in heart at 30 mg/kg/day, po after 3 months by histomorphology; format: organism-based; parameters: route oral; details: in vivo; how it was run: as §2
Mus musculus [10] = experiment: Induction of BMP2 expression in SAMP6 mouse cartilage cells at 30 mg/kg/day, po after 3 months by immunohistochemical analysis; format: functional, organism-based; how it was run: as §3
[11] = Toxicity in po dosed Kunming mouse assessed as mortality treated for 3 days measured after 17 days; format: organism-based; details: in vivo
How it was run: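 Male and female Kunming mice (18-21 g), six per group (three males, three females), were dosed orally at 500 or 700 (mg/kg)/day for 3 days. They were closely watched for deaths over the 3 dosing days and the following 14 days (17 days in total).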

Mus musculus [12] = experiment: Toxicity in SAMP6 mouse assessed as pathological changes in kidney at 30 mg/kg/day, po after 3 months by histomorphology; format: organism-based; parameters: route oral; details: in vivo; how it was run: as §2
Mus musculus [13] = experiment: Toxicity in SAMP6 mouse assessed as pathological changes in lung at 30 mg/kg/day, po after 3 months by histomorphology; format: organism-based; parameters: route oral; details: in vivo; how it was run: as §2
Mus musculus [14] = experiment: Induction of bone mineral density in SAMP6 mouse assessed as whole body BMD at 10 mg/kg/day, po measured after 2 months; format: functional, organism-based; details: 30 mg/kg, in the assay text read “30 mg/kg/day” for “10 mg/kg/day”; how it was run: as §1
Mus musculus [15] = experiment: Induction of bone formation in SAMP6 mouse right femora assessed as average osteoid width at 30 mg/kg/day, po measured after 3 months by bone histomorphometry; format: functional; how it was run: as §4
Mus musculus [16] = experiment: Toxicity in SAMP6 mouse assessed as change in 24 hrs water consumption at 30 mg/kg/day, po after 3 months; format: organism-based; parameters: route oral; details: in vivo; how it was run: as §2
Mus musculus [17] = experiment: Toxicity in SAMP6 mouse assessed as pathological changes in liver at 30 mg/kg/day, po after 3 months by histomorphology; format: organism-based; parameters: route oral; details: in vivo; how it was run: as §2
Mus musculus [18] = experiment: Induction of bone mineral density in SAMP6 mouse assessed as left hind leg BMD at 30 mg/kg/day, po measured after 3 months; format: functional; how it was run: as §1
Mus musculus [19] = experiment: Induction of bone formation in SAMP6 mouse right femora assessed as trabecular resorption surface percentage at 30 mg/kg/day, po measured after 3 months by bone histomorphometry; format: functional, Trabecula; how it was run: as §4
Mus musculus [20] = experiment: Toxicity in SAMP6 mouse assessed as pathological changes in spleen at 30 mg/kg/day, po after 3 months by histomorphology; format: organism-based; parameters: route oral; details: in vivo; how it was run: as §2
Mus musculus [21] = experiment: Induction of bone formation in SAMP6 mouse right femora assessed as trabecular formation surface percentage at 30 mg/kg/day, po measured after 3 months by bone histomorphometry; format: functional, Trabecula; how it was run: as §4
Mus musculus [22] = experiment: Induction of BMP2 expression in SAMP6 mouse bone marrow stroma at 30 mg/kg/day, po after 3 months by immunohistochemical analysis; format: functional, organism-based; how it was run: as §3
Mus musculus [23] = experiment: Induction of bone mineral density in SAMP6 mouse assessed as spine BMD at 30 mg/kg/day, po measured after 3 months; format: functional; how it was run: as §1
Mus musculus [24] = experiment: Induction of bone mineral density in SAMP6 mouse assessed as spine BMD at 30 mg/kg/day, po measured last 2 months; format: functional, organism-based; how it was run: as §1
Mus musculus [25] = experiment: Induction of BMP2 expression in SAMP6 mouse osteoblast at 10 mg/kg/day, po after 3 months by immunohistochemical analysis; format: functional, organism-based; how it was run: as §3

`CCOC(=O)c1ccc2sc(C(=O)/C=C/c3ccccc3)cc2c1` showed an Activity [1] of 12.6%.
With `CCOC(=O)c1cc2cc3c(cc2s1)OCO3` the Activity (Mus musculus [2]) was “Active”, the Activity (Mus musculus [3]) was “Active” and the Activity (Mus musculus [4]) was “Non-toxic”. For the same molecule, the Activity (Mus musculus [5]) was “Active”, the Activity (Mus musculus [6]) was “Non-toxic” and the Activity (Mus musculus [7]) was 7.1%. For the same molecule, the Activity (Mus musculus [8]) was 0.072 g/cm2, the Activity (Mus musculus [9]) was “Non-toxic” and the Activity (Mus musculus [10]) was “inactive”. For the same molecule, the LD50 at 408 h [11] was greater than 500 mg/kg, the Activity (Mus musculus [12]) was “Non-toxic” and the Activity (Mus musculus [13]) was “Non-toxic”. The Activity (Mus musculus [14]) was “Active”, the Activity (Mus musculus [15]) was 5.76 µm and the Activity (Mus musculus [16]) was “Non-toxic”. The Activity (Mus musculus [17]) was “Non-toxic”, the Activity (Mus musculus [18]) was 0.053 g/cm2 and the Activity (Mus musculus [19]) was 6.45%. The Activity (Mus musculus [20]) was “Non-toxic”, the Activity (Mus musculus [21]) was 5.55% and the Activity (Mus musculus [22]) was “Active”. For the same molecule, the Activity (Mus musculus [23]) was 0.091 g/cm2, the Activity (Mus musculus [24]) was “Active” and the Activity (Mus musculus [25]) was “Active”. For the same molecule, the Activity [1] was 64.2%.
For `CCOC(=O)c1ccc2sc(C(=O)/C=C/c3ccc(OC)c(OC)c3)cc2c1`, the Activity [1] was -9.6%.
`CCOC(=O)c1cc2cc(Cl)cc(Cl)c2o1` gave an Activity [1] of -1.6%.
`CCOC(=O)c1cc2cc(C(=O)OC)ccc2s1` showed an Activity [1] of 49.8%.
With `CCOC(=O)c1cc2cccc(F)c2o1` the Activity [1] was -18.1%.
In the case of `O=C(/C=C/c1ccccc1)c1cc2ccccc2s1`, the Activity [1] is reported as 15.4%.
Work on `CCOC(=O)c1ccc2sc(C(=O)/C=C/c3ccc(OC)c(OC)c3OC)cc2c1` yielded an Activity [1] of -21.5%.
In the case of `C[S+]([O-])CC(=O)c1cc2c(Cl)cccc2s1` (configuration not stated), the Activity [1] is reported as 18.5%.
In the case of `C[S+]([O-])CC(=O)c1cc2cc3c(cc2s1)OCO3` (configuration not stated), the Activity [1] is reported as 0.6%.
With `CCOC(=O)c1cc2cccc(OC)c2o1` the Activity [1] was 12.4%.
Molecule `CCOC(=O)c1cc2ccccc2s1` has an Activity [1] of 8.2%.
In the case of `C[S+]([O-])CC(=O)c1cc2ccccc2s1` (configuration not stated), the Activity (Mus musculus [2]) is reported as “Active”, the Activity (Mus musculus [3]) is reported as “Active” and the Activity (Mus musculus [4]) is reported as “Non-toxic”. The Activity (Mus musculus [5]) was “Active”, the Activity (Mus musculus [6]) was “Non-toxic” and the Activity (Mus musculus [7]) was 5.95%. The Activity (Mus musculus [8]) was 0.072 g/cm2, the Activity (Mus musculus [9]) was “Non-toxic” and the Activity (Mus musculus [10]) was “inactive”. The LD50 at 408 h [11] was greater than 700 mg/kg, the Activity (Mus musculus [12]) was “Non-toxic” and the Activity (Mus musculus [13]) was “Non-toxic”. For the same molecule, the Activity (Mus musculus [14]) was “Active”, the Activity (Mus musculus [15]) was 5.85 µm and the Activity (Mus musculus [16]) was “Non-toxic”. The Activity (Mus musculus [17]) was “Non-toxic”, the Activity (Mus musculus [18]) was 0.05 g/cm2 and the Activity (Mus musculus [19]) was 6.45%. For the same molecule, the Activity (Mus musculus [20]) was “Non-toxic”, the Activity (Mus musculus [21]) was 5.13% and the Activity (Mus musculus [22]) was “Active”. The Activity (Mus musculus [23]) was 0.09 g/cm2, the Activity (Mus musculus [25]) was “Active” and the Activity [1] was 19.7%.
For `CCOC(=O)c1cc2ccccc2o1`, the Activity [1] was 7.1%.
Work on `CC(=O)c1cc2ccccc2o1` yielded an Activity [1] of 33.5%.

Source: ChEMBL document CHEMBL1156262, “Substituted benzothiophene or benzofuran derivatives as a novel class of bone morphogenetic protein-2 up-regulators: synthesis, structure-activity relationships, and preventive bone loss efficacies in senescence accelerated mice (SAMP6) and ovariectomized rats” (J Med Chem, 2010)
